Assay results as given in publication PMC6262736 (Pharmacology Research & Perspectives, 2018).
Like-named read-outs stand apart in the source and are kept apart here.

Columns and labels:
[1] = test system: severe SMA mice; conditions: cited from earlier work
[2] = Phase 1 MOONFISH trial, patients with Type 2 and 3 SMA; ref NCT03032172; cited from earlier work
[3] = molecular target: human MDR1 (Homo sapiens, UniProt P08183); assay: Bidirectional transport assay in L‐MDR1 cells; assay type: in vitro ADME; conditions: 1 μM
How it was run: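 Transport run in LLC-PK1 or MDCKII cells, parental or transfected (L-MDR1 human MDR1, L-Mdr1a rodent Mdr1a, M-BCRP human BCRP, M-Bcrp rodent Bcrp). Cells were grown on semipermeable inserts and assayed bidirectionally on day 3 or 4 after seeding. Donor medium held 1 μM test compound plus 10 μM Lucifer yellow to check monolayer integrity. Receiver medium lacked phenol red, with or without inhibitor: zosuquidar 1 μM for MDR1/Mdr1a, Ko143 1 μM for BCRP/Bcrp. Reference substrates served as activity controls.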

[4] = test system: SMN protein; assay: SMN protein levels in tissues of C/C‐allele SMA mice; assay type: in vivo; conditions: 10 mg/kg/day PO, 10 days, Study 12
How it was run: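 Adult C/C-allele SMA mice (FVB.129(B6) background) started dosing at ~7 weeks. Dosing was once-daily oral, as a suspension in 0.5% HPMC/0.1% Tween 80. Mice were killed by CO2 1 h after the last dose; tissues were unperfused, homogenized and diluted in RIPA. SMN was measured by HTRF in duplicate (averaged) against a recombinant human SMN standard curve, and total protein by BCA. Result: SMN/total protein per treated mouse ÷ vehicle-group mean.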

[5] = monkeys; dosing in MOONFISH suspended because of it; ref not given; cited from earlier work
[6] = Predicted CSF‐to‐unbound plasma partition coefficient from L‐Mdr1a efflux ratio; parameters: species or system rat; conditions: based on the rodent ER and model from ref 25
How it was run: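 pKp,uu derived as 1/[(1−γ)+γ·ER], with γ fixed at 0.753 and ER being the efflux ratio measured in L-Mdr1a cells.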

[7] = test system: SMN protein; assay: SMN protein levels in brain and muscle of SMNΔ7 mice; assay type: in vivo; conditions: 7 days of once daily dosing, Study 4
[8] = test system: SMNΔ7 mice; conditions: dosed once daily for 219 days, Study 5; cited from earlier work
[9] = test system: SMN protein; conditions: SUNFISH Part 1 early interim data, dose‐dependent; cited from earlier work
[10] = Plasma, brain and CSF drug levels in rats; assay type: in vivo; conditions: Wistar, rat, brain / total plasma, po, 7.5 mg/kg/day
[11] = Tissue distribution in cynomolgus monkeys; assay type: in vivo, cynomolgus monkeys (Macaca fascicularis); conditions: for concentration at 7 days / Kp at 7 days / concentration at 6 weeks after the last dose: cynomolgus monkey, oral, 3 mg/kg/day
[12] = monkeys, Study 10, after 22 weeks' treatment‐free recovery period
[13] = two cynomolgus monkeys, Study 9

human MDR1, sequence (P08183 whole entry): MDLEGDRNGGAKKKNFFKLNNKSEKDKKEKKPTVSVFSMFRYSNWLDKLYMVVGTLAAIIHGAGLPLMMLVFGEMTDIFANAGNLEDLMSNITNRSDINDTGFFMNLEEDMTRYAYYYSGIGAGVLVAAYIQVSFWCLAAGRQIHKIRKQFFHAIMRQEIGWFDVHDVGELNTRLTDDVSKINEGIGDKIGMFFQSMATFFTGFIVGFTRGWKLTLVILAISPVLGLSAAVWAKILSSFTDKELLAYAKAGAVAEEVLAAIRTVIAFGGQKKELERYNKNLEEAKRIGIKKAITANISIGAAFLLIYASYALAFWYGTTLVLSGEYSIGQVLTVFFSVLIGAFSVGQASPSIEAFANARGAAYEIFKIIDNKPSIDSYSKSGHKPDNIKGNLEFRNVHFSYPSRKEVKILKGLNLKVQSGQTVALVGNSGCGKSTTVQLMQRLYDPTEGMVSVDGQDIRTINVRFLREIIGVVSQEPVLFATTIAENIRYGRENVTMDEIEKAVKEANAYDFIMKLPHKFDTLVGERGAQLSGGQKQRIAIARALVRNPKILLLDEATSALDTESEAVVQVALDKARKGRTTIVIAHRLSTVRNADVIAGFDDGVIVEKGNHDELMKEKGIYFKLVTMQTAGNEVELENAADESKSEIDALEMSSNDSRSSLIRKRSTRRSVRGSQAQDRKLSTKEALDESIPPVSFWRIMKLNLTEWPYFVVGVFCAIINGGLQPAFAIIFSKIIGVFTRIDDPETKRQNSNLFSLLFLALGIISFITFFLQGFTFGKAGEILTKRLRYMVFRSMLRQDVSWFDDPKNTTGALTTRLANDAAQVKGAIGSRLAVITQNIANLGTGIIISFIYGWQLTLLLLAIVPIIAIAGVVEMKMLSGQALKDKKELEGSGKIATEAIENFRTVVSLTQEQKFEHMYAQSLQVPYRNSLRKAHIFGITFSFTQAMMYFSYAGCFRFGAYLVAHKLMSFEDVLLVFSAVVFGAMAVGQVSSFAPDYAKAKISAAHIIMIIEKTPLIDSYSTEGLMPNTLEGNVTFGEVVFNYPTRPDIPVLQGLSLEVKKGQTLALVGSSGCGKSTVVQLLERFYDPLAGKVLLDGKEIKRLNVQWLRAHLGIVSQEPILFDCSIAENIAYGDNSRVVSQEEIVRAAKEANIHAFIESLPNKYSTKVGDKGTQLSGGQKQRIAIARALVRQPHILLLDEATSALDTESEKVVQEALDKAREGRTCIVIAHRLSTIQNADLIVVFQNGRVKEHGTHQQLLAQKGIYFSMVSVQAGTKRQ

For nusinersen, the median lifespan ([1]; intracerebroventricular administration) is given as 16 days and the median lifespan ([1]; subcutaneous injections) is given as 108 days.
In the case of `CCc1nc(C)cn2nc(-c3cc(=O)n4cc(C5CCN(C)CC5)cc(C)c4n3)cc12` [RG7800, 2‐(4‐ethyl‐6‐methyl‐pyrazolo[1,5‐a]pyrazin‐2‐yl)‐9‐methyl‐7‐(1‐methyl‐4‐piperidyl)pyrido[1,2‐a]pyrimidin‐4‐one], the serious adverse events [2] is given as “no serious adverse events were reported”, the “substrate of human MDR1” value [3] is given as “not a substrate of human MDR1” and the “SMN protein increase from baseline in heart” value [4] is given as 31%. The “SMN protein increase from baseline in muscle” value [4] was 23%, the “SMN protein increase in pancreas” value [4] was “fourfold” and the “findings in long‐term nonclinical safety studies” value [5] was “off‐target retinal findings”.
For `Cc1cn2nc(-c3cc(=O)n4cc(N5CCNC6(CC6)C5)ccc4n3)cc(C)c2n1` [risdiplam, 7‐(4,7‐diazaspiro[2.5]octan‐7‐yl)‐2‐(2,8‐dimethylimidazo[1,2‐b]pyridazin‐6‐yl)pyrido[1,2‐a]pyrimidin‐4‐one], the “predicted CSF‐to‐unbound plasma partition coefficient (pKp,uu)” value [6] was 0.33, the “increase in SMN protein levels in brain” value ([7]; 0.1 mg/kg/day) was 28% and the “increase in SMN protein levels in muscle” value ([7]; 0.1 mg/kg/day) was 32%. For the same compound, the “increase in SMN protein levels in brain” value ([7]; 1 mg/kg/day) was 206%, the “increase in SMN protein levels in muscle” value ([7]; 1 mg/kg/day) was 210% and the “survival of SMNΔ7 mice” value [8] was “prolonged survival”. For the same compound, the “average increase in functional SMN protein in the blood of patients with SMA” value [9] was “up to 2.5 fold”, the Kp at 90 days [10] was 0.92 and the concentration at 7 days ([11]; CSF) was 53.5 ng/mL. The Kp at 7 days ([11]; bone marrow / plasma) was ~5, the concentration at 7 days ([11]; brain) was 783 ng/g and the concentration at 6 weeks after the last dose ([11]; duodenum) was < 1 ng/g. For the same compound, the Kp at 7 days ([11]; kidney / plasma) was 10, the concentration at 6 weeks after the last dose ([11]; kidney) was ~4 ng/g and the concentration at 6 weeks after the last dose ([11]; larynx) was < 1 ng/g. For the same compound, the concentration at 6 weeks after the last dose ([11]; liver) was ~4 ng/g, the concentration at 7 days ([11]; muscle) was 668 ng/g and the concentration at 7 days ([11]; plasma (unbound)) was 119 ng/mL. The concentration at 7 days ([11]; plasma) was 794 ng/mL, the Kp at 7 days ([11]; spleen / plasma) was ~5 and the concentration at 6 weeks after the last dose ([11]; spleen) was < 1 ng/g. The “drug level in CSF” value [11, 12] was “below the limit of quantification (BLQ)”, the “drug level in brain” value [11, 12] was “below the limit of quantification (BLQ)” and the “drug level in plasma” value [11, 12] was “below the limit of quantification (BLQ)”. The “average cortex/brain stem concentrations ratio” value ([11]; monkeys, Study 10, n = 22) was 1.10, the “difference of brain drug level from total plasma concentration” value [11, 13] was “less than 30%” and the “difference of heart drug level from total plasma concentration” value [11, 13] was “less than 30%”. For the same compound, the “difference of larynx drug level from total plasma concentration” value [11, 13] was “less than 30%” and the “difference of muscle drug level from total plasma concentration” value [11, 13] was “less than 30%”.
